Source: PubChem (several laboratories)
Compounds with a hit are over-represented: about 3.4% of the library has one in this group of screens.
RanGTP-Imp inh – inhibitors of RanGTP-importin-beta interaction, primary screen, biochemical, FRET, CFP-Ran, YFP-importin-beta, homogeneous; Ran GTPase (GTP-bound) - importin-beta complex; cell-free CFP-Ran/YFP-importin-beta FRET ratio; inhibition, % (no concentration beside the values); 300,000 compounds, 1.1% hits;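 active = more than half of the replicate wells show a fall in the fluorescence ratio signal beyond about 16%, limit read from the data, passing the limit was not always enough; inconclusive = exactly half of the replicate wells pass the set limit; inactive = fewer than half of replicates pass the limit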;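 also: 0% = DMSO wells and 100% = Ran loaded with GDP instead of GTP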
Runt-SMMHC FRET – inhibitors of RUNX1 Runt–CBFb-SMMHC binding, primary screen, biochemical, FRET, Cerulean-Runt, Venus-CBFb-SMMHC, uHTS; 220,000 compounds, 0.74% hits; Cerulean-Runt/Venus-CBFb-SMMHC FRET ratio 530/480, 1 h; Runt-related transcription factor 1 (Homo sapiens) + Core-binding factor subunit beta …; AID 1434, 2008; inhibition, % at 20 µM;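 active = mean inhibition across duplicate retests at 20 µM reaching about 50%, limit read from the data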;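 also: 0% = DMSO wells and 100% = wells with excess untagged CBFb-SMMHC; inhibitors lower the FRET ratio by blocking Runt binding to CBFb-SMMHC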
PHOSPHO1 inh – PubChem AID 1565 | Phosphoethanolamine/phosphocholine phosphatase (Homo sapiens), Q8TCT1 | recombinant PHOSPHO1, absorbance phosphatase assay | inhibition, % at 13.3 µM | 290,000 compounds, 1.1% hits; in the data active = inhibition above about 60%
Wee1 degr inh – Wee1 degradation inhibitors, primary screen, cell-based, HeLa, Wee1K328M-luciferase, luminescence | Wee1-like protein kinase (Homo sapiens), P30291 | HeLa Luc-Wee1K328M stability; 100% = proteasome inhibitor MG132 effect | reporter increase, % at 5 µM | 220,000 compounds, 1.2% hits | AID 1321, 2008;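 active = activation above the mean of all tested compounds plus 3 SD, set per screening run, cut at about 8.8% in these data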;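 also: cells exposed to compound for 20 h before luminescence read; 0% = DMSO alone and 100% = MG132 at 30 µM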
Runt-CBFb FRET – inhibitors of RUNX1 Runt–CBFb binding, primary screen, biochemical, FRET, Cerulean-Runt, Venus-CBFb, uHTS; inhibition, % at 20 µM; 220,000 compounds, 0.46% hits; Runt-related transcription factor 1 (Homo sapiens) + Core-binding factor subunit beta …; Cerulean-Runt/Venus-CBFb FRET ratio 530/480, 1 h;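 active = inhibition over about 50% at 20 µM in the single-dose screen, limit read from the data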;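 also: 0% = DMSO wells and 100% = excess unlabeled CBFb competitor control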
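Measured by: fluorescence energy transfer, 422 nm excitation, 530/480 nm emission; Assay system: Cerulean-Runt domain; Medium: Tris pH 7.5 buffer with BSA; Measure: loss of energy transfer signal; Controls: 5 µM unlabeled CBFb as full-inhibition high control; Incubation: protein complex preformed 1 h, compound exposure 1 h, room temperature, dark.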
HMGR II inh – inhibitors of E. faecalis class II HMGR, primary screen, biochemical, Enterococcus faecalis. 190,000 compounds, 0.41% hits. purified E. faecalis HMGR, NADPH absorbance 340 nm kinetic. HMG-CoA reductase (Enterococcus faecalis, mvaE). inhibition, % at 10 µM. AID 1066, 2008;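 active = inhibition above a set limit, the median over all tested compounds plus 3 SD, cut at about 9.5% in these data; inconclusive = no clear call, values can overlap the other calls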;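 also: enzyme runs in reverse so mevalonate oxidation gives rising NADPH absorbance; 0% = complete reaction with DMSO and 100% = background rate lacking mevalonate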
RUNX1 CBFb TR – inhibitors of RUNX1 Runt–CBFb binding, biochemical, TR-FRET; shares compounds with Runt-CBFb FRET; TR-FRET RUNX1 Runt domain-CBFb binding; inhibition, % at 20 µM; 480 compounds, 20% hits; AID 1502, 2009; in the data active = inhibition above about 40%
Active calls of the source: *; ? = inconclusive; . = no result shown.

SMILES	RanGTP-Imp inh	Runt-SMMHC FRET	PHOSPHO1 inh	Wee1 degr inh	Runt-CBFb FRET	HMGR II inh	RUNX1 CBFb TR
N#CC1=C2SCCN2C(=O)C(C#N)C12CCCCC2 (centres undefined)	4	-3	12	-1	56*	3	1
COc1ccc(N(CC(=O)NCCSCc2ccccc2Cl)S(C)(=O)=O)cc1Cl	2	.	24	.	.	.	.
COc1ccc(-c2nc(CN3CCN(C(=O)c4ccco4)CC3)c(C)o2)c(OC)c1C	3	.	14	.	.	.	.
O=C(Cc1ccccc1)NC(Nc1cccc2ccccc12)C(Cl)(Cl)Cl (centres undefined)	1	0	33	2	2	4	.
COc1cc(CC(NC(C)=O)C(=O)NC2CCN(C(=O)c3ccc(C)cc3)CC2)cc(OC)c1 (centres undefined)	3	.	22	.	.	.	.
COc1cc(-c2cc(C(=O)NCc3ccco3)c3ccccc3n2)cc(OC)c1OC	-1	.	12	.	.	.	.
COCCN(C(=S)Nc1c(C)cc(C)cc1C)C(C)c1cccnc1 (centres undefined)	?	42	-4	-2	51*	0	-12
Cc1cc(C)c2c(N)c(C(=O)Nc3nccs3)sc2n1	0	39	25	1	56*	-3	16
Cc1ccc(-c2c[nH]c(=S)n2-c2ccccc2)cc1	8	31	45	-2	11	-4	.
COC(=O)c1ccccc1N/C=C1\CCc2c(c(C)nn2-c2ccccn2)C1=O	36*	63*	34	-1	54*	4	51*
CN1CCc2c(sc3c2C(=O)NC(c2cccs2)N3)C1 (centres undefined)	118*	78*	22	-1	62*	-1	-6
O=[N+]([O-])c1cccc(NC(=S)Nc2nc(-c3ccccc3Cl)cs2)c1	-1	.	31	.	.	.	.
COc1ccccc1N1CCN(/N=C/c2cc(OC)c(O)c(OC)c2)CC1	4	47	-12	-3	59*	1	35
CCCOc1ccccc1-c1nc2c([nH]1)c(=O)[nH]c(=O)n2C	75*	133*	19	-2	75*	-8	-13
CCCC(C(=O)NC1CCCC1)N(C(=O)Cn1nnc(-c2ccc(C)o2)n1)c1ccccc1OC (centres undefined)	0	3	4	-3	53*	-2	-15
CCOC(=O)c1cc2c(=O)n3ccccc3nc2n(Cc2ccco2)c1=NC(=O)c1ccc(OC)cc1OC	29*	86*	24	0	70*	-3	52*
Cc1cccc(N2CCc3c2nc2ccc(Br)cc2c3N)c1	6	78	1	0	57*	1	-14
Cc1cccc2cc(COC(=O)c3ccccc3)c(=O)[nH]c12	1	-2	-8	3	-3	2	.
CCc1cc(=O)oc2cc(C)cc(OCC(=O)C(C)(C)C)c12	-4	-3	28	-4	-5	-5	.
Cc1cc(O)ccc1N/C=C(\C#N)c1nc2ccccc2o1	-3	60	1	1	53*	-8	3
COC(=O)C(C)n1nnc2sc(-c3ccccc3)cc2c1=O (centres undefined)	.	124*	-5	0	58*	2	-98
Cc1cc(NC(=O)c2cncc(Br)c2)ccc1NC(=O)c1cc2ccccc2o1	4	.	2	.	.	.	.
